The nature of this series: Toxicity liver stage against HepG2, at 10uM. Type of series: cell-based. Also on record: test concentration 10 uM, cell line HepG2-A16-CD81EGFP. The settings on record: human, HepG2-A16-CD81EGFP cells; read-out: INHIBITION
In outline:
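Uninfected HepG2-A16-CD81EGFP cells, 3 × 10^3 per well, 1536-well, plated on prespotted compound at 10 μM final, parasite-free screening media added to match infected plates; puromycin 10 μM positive, DMSO 0.5% negative; run in parallel with 48 h PbLuc assay at 37 °C, 5% CO2; viability by CellTiter-Glo luminescence, normalized to controls.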
On to `COc1cccc(OCCNCc2ccccc2)c1`, for which the cytotoxicity at 10 µM was determined as 10.7%.

With `CCC(C)[C@H](NC(=O)c1ccc(F)cc1-n1cnnn1)C(=O)OC` (some centres not stated), the cytotoxicity at 10 µM came out at 5.55%.

Regarding `COc1ccc(-c2n[nH]c(C)c2CC(=O)N2CCOCC2)cc1`, the cytotoxicity at 10 µM was -14.2%.

As for `Cc1nnc(C2CCN(C(=O)c3ccc4nccnc4c3)CC2)s1`, the cytotoxicity at 10 µM came out at 5.05%.

Regarding `Cn1cccc1C(=O)N1CC[C@@H]2[C@@H]1CC(=O)N2CC1CCOCC1`, the cytotoxicity at 10 µM is -2.82%.

Consider `O=C(C1CCOC1)N1CCc2ncnc(NC3CCC3)c2CC1` (configuration not stated), for which the cytotoxicity at 10 µM was -151%.

`c1ccc(COC[C@H]2CC[C@H]3[C@H](CCN3Cc3ccco3)O2)nc1`: the cytotoxicity at 10 µM is -144%.

Take `COCCNCc1ccc(OCC(=O)NC(C)(C)C)cc1`: the cytotoxicity at 10 µM is -8.08%.

Take `COCC(=O)NC(Cc1cc(N(C)C)nc(C2CC2)n1)c1ccccc1` (configuration not stated): the cytotoxicity at 10 µM came to 3.03%.

`C=Cn1ncc(CN2C[C@@H]3CCCN3C[C@H]2Cc2ccccc2)c1C`: the cytotoxicity at 10 µM is -18.5%.

Consider `CCc1cc(O)nc(C2CCCN2C(=O)c2cc(CC)on2)n1` (configuration not stated), for which the cytotoxicity at 10 µM was -12.6%.

With `NC(=O)CN1CCCC1c1csc(Nc2cnccn2)n1` (configuration not stated), the cytotoxicity at 10 µM is -11.2%.

Regarding `O=c1oc2ccccc2n1CCN(CC1CCOC1)C1CC1` (configuration not stated), the cytotoxicity at 10 µM is 4.78%.

On to `O[C@@H]1CN(Cc2cc(Cl)cc3cccnc23)C[C@@H]1O`, for which the cytotoxicity at 10 µM was 0.342%.

Regarding `CC(C)c1nnc2n1CC(CNC/C=C/c1ccccc1)CC2` (configuration not stated), the cytotoxicity at 10 µM came to 3.76%.

As to `CCCC(=O)NCc1cccc(C(=O)OC)c1`, the cytotoxicity at 10 µM came out at 5.99%.

`O=C(NCCc1nnc[nH]1)Nc1cccc(SC(F)F)c1`: the cytotoxicity at 10 µM is -42.4%.

Turning to `Cc1nc(C)c(S(=O)(=O)NC(=O)c2sccc2C)s1`, the cytotoxicity at 10 µM is 0.25%.

For the molecule `COCc1nc(CNc2cc(C)on2)cs1`, the cytotoxicity at 10 µM came to 4.05%.

Turning to `CCOc1cccc(C(=O)N(CCC#N)Cc2ccccn2)c1`, the cytotoxicity at 10 µM is 5.42%.

For `CCC(CNC(=O)c1ccco1)N1CCc2ccccc2C1` (configuration not stated), the cytotoxicity at 10 µM is 18.3%.

Turning to `CN(Cc1ccc(C#N)cc1)C(=O)c1ccnc(OC2CCC2)c1`, the cytotoxicity at 10 µM turned out to be 7.59%.

`COc1c(CNCc2cccnc2N2CCN(C)CC2)c(C)nn1C`: the cytotoxicity at 10 µM was -134%.

Consider `COc1cccc(C2CCCN2Cc2nnnn2C2CC2)c1` (configuration not stated), for which the cytotoxicity at 10 µM came to 4.17%.

As to `CCNC(=O)N1CCC(NC(=O)NCCc2ccc(C)cc2C)C1` (configuration not stated), the cytotoxicity at 10 µM is -44.6%.

Turning to `Cn1cc(N2CCCC(SCc3nc(C4CC4)no3)C2=O)cn1` (configuration not stated), the cytotoxicity at 10 µM turned out to be 21.8%.

With `Cc1cc(NC(=O)CN(CC(C)O)c2ccccc2)on1` (configuration not stated), the cytotoxicity at 10 µM was -2.15%.

Regarding `Cc1ccc(OCC(C)NS(=O)(=O)N(C)C)cc1` (configuration not stated), the cytotoxicity at 10 µM stood at 8.81%.

`CS(=O)(=O)NCCN(CCCO)C1CCc2ccccc21` (configuration not stated): the cytotoxicity at 10 µM turned out to be 3.09%.

With `COc1ccc(-c2noc(C(CC(C)C)N3CCCCC3=O)n2)cn1` (configuration not stated), the cytotoxicity at 10 µM was -54.2%.

`O=C(CN1CCC(C(=O)c2cc(F)ccc2F)CC1)NC1CCCC1`: the cytotoxicity at 10 µM came out at 4.93%.

Take `CCOC1CCC2(CCN(C(=O)c3c[nH]cn3)CC2)c2ccccc21` (configuration not stated): the cytotoxicity at 10 µM came to 7.5%.

In the case of `Cc1noc([C@H]2CC[C@@H]3[C@@H](CCN3c3ncccn3)O2)n1`, the cytotoxicity at 10 µM amounted to 3.06%.

As for `CC(C)Nc1ncnc2c1CCN(C(=O)NCc1cccc(F)c1)CC2`, the cytotoxicity at 10 µM is -110%.

With `CC(=O)N1CCC(c2nnc3ccc(C(=O)NCC(C)C)cn23)C1` (configuration not stated), the cytotoxicity at 10 µM was -108%.

As to `COc1nn(C)c2c1CCCN(C(=O)c1cscn1)C2`, the cytotoxicity at 10 µM was -97.2%.

As for `COCCC(=O)N1CCn2c(COCC3CC3)cnc2C1C` (configuration not stated), the cytotoxicity at 10 µM was determined as 4.17%.

In the case of `O=C(CO)N1CCc2onc(Cn3cccn3)c2C1`, the cytotoxicity at 10 µM was 0.436%.

Regarding `COc1ccc(CCN2C(=O)O[C@@H]3CN(C)C[C@@H]32)cc1`, the cytotoxicity at 10 µM was -2%.

As for `COc1ccc(C(=O)C2CCCN(c3nccc(N)n3)C2)c(C)c1` (configuration not stated), the cytotoxicity at 10 µM is 5.67%.

For `CCN(CC)C(=O)[C@@H]1C[C@@H](NC(=O)c2ccn(C(C)(C)C)c2)CN1C`, the cytotoxicity at 10 µM is -4.12%.

In the case of `Cc1cccc(=O)n1CCC(=O)N1CC[C@](C)(O)[C@H](C)C1`, the cytotoxicity at 10 µM worked out at 2.81%.

For the molecule `CNS(=O)(=O)c1ccc(CN2CCCC2c2ccc(F)cc2)cc1` (configuration not stated), the cytotoxicity at 10 µM turned out to be 11.6%.

`COc1ccc(Oc2ncccc2C(N)=O)cc1CN1CCCC1`: the cytotoxicity at 10 µM was found to be 0.0453%.

Regarding `Clc1cc(N2CCC(N3CCCC3)CC2)nc2[nH]ccc12`, the cytotoxicity at 10 µM was -0.77%.

On to `COc1ccc(-c2cn(CCn3c(C)cc(C)nc3=O)nn2)cn1`, for which the cytotoxicity at 10 µM is 6.05%.

`CC(C)=CCN1CCN(CCCc2ccccc2)[C@H]2CS(=O)(=O)C[C@H]21`: the cytotoxicity at 10 µM is -1.06%.

Take `COc1cc(-c2nccn2C(C)CCn2cccn2)cc2c1OCO2` (configuration not stated): the cytotoxicity at 10 µM is 0.562%.

Regarding `CN(Cc1csc(-c2cccs2)n1)CC(O)CO` (configuration not stated), the cytotoxicity at 10 µM was -0.712%.

As to `CCSCCNc1nc(-c2ccccn2)nc2c1c(C)nn2C`, the cytotoxicity at 10 µM is 6.35%.

Consider `CC(C)Cc1noc(CN(C)C(=O)CCNC(=O)c2ccccc2F)n1`, for which the cytotoxicity at 10 µM is -9.22%.

Consider `COc1ccc(-c2ccncc2)cc1CNC1CCCC1`, for which the cytotoxicity at 10 µM was -47.7%.

As to `CCC[C@@H]1CN(C(=O)c2cc3ccccc3cc2O)C[C@H]1N(C)C`, the cytotoxicity at 10 µM is -10.2%.

`CCc1ccccc1OCCNCCc1c[nH]cn1`: the cytotoxicity at 10 µM amounted to 4.69%.

Turning to `Cc1cc(C)n(CC(=O)N2Cc3cnc(C(C)(C)C)nc3C2)n1`, the cytotoxicity at 10 µM came out at 3.1%.

Regarding `CCNC(=O)c1ccnc(NCC2COc3cc(OC)ccc3C2)c1` (configuration not stated), the cytotoxicity at 10 µM was determined as 0.145%.

Take `CCc1ccc(C2NCCc3cc4c(cc32)OCCO4)cc1` (configuration not stated): the cytotoxicity at 10 µM is -6.63%.

`Cc1cncc(C2CCCN(C(=O)c3scnc3C)C2)n1` (configuration not stated): the cytotoxicity at 10 µM was -2.19%.

With `Cc1ccc(NC2CCN(C(=O)c3ccc(C)o3)CC2)nn1`, the cytotoxicity at 10 µM was -4.69%.

`CCCOCC(=O)NS(=O)(=O)c1ccc2c(c1)OCCCO2`: the cytotoxicity at 10 µM is -5.67%.

As for `COc1ccccc1C(=O)NC(C)CC(=O)O` (configuration not stated), the cytotoxicity at 10 µM is -2.43%.

Consider `Cc1nc(C2CCCN(C(=O)c3cccc(S(C)(=O)=O)c3)C2)no1` (configuration not stated), for which the cytotoxicity at 10 µM is -2.33%.

`c1cc(CN2CCCC(c3noc(C4CC4)n3)C2)no1` (configuration not stated): the cytotoxicity at 10 µM is -7.57%.

For `Clc1ccc(-n2cc(CNC3CCc4ncnn4C3)cn2)cc1` (configuration not stated), the cytotoxicity at 10 µM worked out at 0.77%.

As to `CNc1cc2c(nn1)CCN(C(=O)c1ccoc1)C2`, the cytotoxicity at 10 µM came out at 4.6%.

Regarding `CCN1C(=O)CCCC12CCCN(C(=O)c1ccncc1F)C2` (configuration not stated), the cytotoxicity at 10 µM is -3.27%.

Take `COc1ccc2c(c1)C1(CCN(Cc3nccs3)CC1)N(C)CC2`: the cytotoxicity at 10 µM was -148%.

As to `CCc1cnc(N2CC[C@H]3[C@@H]2CCC(=O)N3CC2CCOCC2)nc1`, the cytotoxicity at 10 µM was 4.28%.

For the molecule `O=C1NCC[C@]12CN(Cc1ccncc1)C[C@H]2c1ccccc1`, the cytotoxicity at 10 µM was -147%.

For the molecule `O=C(Cc1ccc(F)cc1)N1CCn2cc(Cn3cccn3)nc2C1`, the cytotoxicity at 10 µM is 4.58%.

For `Cc1ccc(CN2CCC3(CC2)C(c2ccccc2)CC(=O)N3C)o1` (configuration not stated), the cytotoxicity at 10 µM is -101%.

Take `COCC1CN(C(=O)COc2ccccc2)Cc2ncn(C)c21` (configuration not stated): the cytotoxicity at 10 µM was determined as 0.104%.

The record behind these values is ChEMBL document CHEMBL4513216, “Probing the Open Global Health Chemical Diversity Library for Multistage-Active Starting Points for Next-Generation Antimalarials” (ACS Infect Dis, 2020).
